Compound activity (PubChem BioAssay)
Compounds with a hit are over-represented: about 5% of the library has one in this group of screens.
CSC inhib – cancer stem cell inhibition. inhibition, % at 7.5 µM. 300,000 tested, 1.1% active. cancer stem cell-like cells viability, luminescence. AID 2717; in the data active = inhibition above about 75%; inconclusive = no clear call, values can overlap the other calls; tested in HMLE shEcad cells
CHOP UPR activ – apoptotic UPR (CHOP) activation. 330,000 tested, 0.34% active. CHO-CHOP luciferase reporter, luminescence; percent of tunicamycin response over DMSO baseline. activation, % at 10 µM;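 active = at 10 µM dose, activation of 40% or more, normalized to positive control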
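Assay system: CHO-CHOP cells, stable luciferase reporter of PERK-eIF2a-CHOP signalling / Buffer or medium: F12 plus 10% serum / Compound dosing: one dose, 10 µM in 0.5% DMSO / Times: 6 h compound treatment, 37 °C / Technique: luciferase luminescence / Read-out: % reporter activation, DMSO baseline versus tunicamycin full activation / Benchmarks: tunicamycin and DMSO controls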
Beta cell apopt – beta cell apoptosis inhibition; 300,000 tested, 0.8% active; protection from apoptosis, % (test concentration not listed); INS-1E cytokine-induced death, ATP luminescence, 48 h; percent of positive-control rescue, neutral wells zero; AID 435005;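 active = Every replicate reaches about 75%, or at least half do and their mean reaches it too, limit read from the data; inconclusive = At least half of replicates reach the limit but their mean does not; inactive = Under half of replicates reach the limit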;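 also: higher means more ATP so stronger rescue from cytokine killing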
UPR XBP1 act – adaptive UPR (XBP1) activation | activation, % at 20 µM | CHO-XBP1 luciferase reporter, IRE1-XBP1 UPR activation, luminescence; percent of tunicamycin response, DMSO as zero | 330,000 tested, 0.33% active | AID 463104;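 active = versus positive control, 20 µM dose yields 30% or more activation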
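assay system = CHO-XBP1 luciferase reporter cells | amount = 1000 cells/well | buffer or medium = F12 plus 10% FBS | compound dosing = single point, 20 µM final compound, 1% DMSO | incubation = 16-18 h cell attachment at 37 °C, then 6 h compound exposure | detection = Steady-Glo luminescence read | controls = tunicamycin 10 µg/mL and vehicle-only wells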
Mdm2-MdmX inh – disrupts the human Mdm2-MdmX interaction | O15151+Q00987 | SaOS-2 split-luciferase Mdm2/MdmX complementation, luminescence | inhibition, % at 8 µM | 330,000 tested, 3% active;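 active = inhibition of at least 50% at 8 µM in the primary screen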
Target sequence (O15151 whole entry, looked up): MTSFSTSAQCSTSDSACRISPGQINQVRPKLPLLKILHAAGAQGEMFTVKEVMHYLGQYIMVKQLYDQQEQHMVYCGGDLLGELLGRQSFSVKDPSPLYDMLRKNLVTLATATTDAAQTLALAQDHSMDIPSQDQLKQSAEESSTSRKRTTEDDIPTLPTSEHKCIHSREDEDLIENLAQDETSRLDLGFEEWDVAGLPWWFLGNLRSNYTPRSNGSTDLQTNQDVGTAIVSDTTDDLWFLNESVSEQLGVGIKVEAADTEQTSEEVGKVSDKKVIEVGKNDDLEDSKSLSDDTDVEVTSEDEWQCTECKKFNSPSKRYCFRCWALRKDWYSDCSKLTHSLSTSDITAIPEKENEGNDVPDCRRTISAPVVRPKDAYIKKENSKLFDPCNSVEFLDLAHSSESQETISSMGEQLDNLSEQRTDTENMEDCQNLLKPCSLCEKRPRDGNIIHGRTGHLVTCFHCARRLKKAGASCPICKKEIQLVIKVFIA
Target sequence (Q00987 whole entry, looked up): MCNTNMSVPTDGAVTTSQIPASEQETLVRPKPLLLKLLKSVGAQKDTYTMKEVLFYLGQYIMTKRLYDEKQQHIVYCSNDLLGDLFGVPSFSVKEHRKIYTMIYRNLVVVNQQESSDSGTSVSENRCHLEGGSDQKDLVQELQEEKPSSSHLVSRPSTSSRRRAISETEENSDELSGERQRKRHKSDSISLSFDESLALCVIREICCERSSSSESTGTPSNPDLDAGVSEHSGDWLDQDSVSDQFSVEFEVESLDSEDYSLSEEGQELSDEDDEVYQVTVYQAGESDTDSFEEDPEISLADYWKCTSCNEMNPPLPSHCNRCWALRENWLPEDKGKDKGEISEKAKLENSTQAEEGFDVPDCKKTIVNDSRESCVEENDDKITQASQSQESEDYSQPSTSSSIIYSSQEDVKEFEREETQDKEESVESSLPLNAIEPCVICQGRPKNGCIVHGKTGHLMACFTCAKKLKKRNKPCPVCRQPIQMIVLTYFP
T cruzi inh – blocks replication of Trypanosoma cruzi; T. cruzi beta-gal in NIH3T3, luminescence, 90 h; inhibition, % (test concentration not listed); 300,000 tested, 1.4% active; AID 1885;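 active = mean inhibition across valid replicates above about 55%, limit read from the data; inconclusive = mean below that limit but half or more replicates reach it; inactive = mean below it, under half of replicates reach it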;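 also: signal also drops with host cell toxicity which is not excluded here; higher percent means less beta-gal luminescence so fewer parasites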
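assay system = mouse NIH/3T3 fibroblasts infected with β-gal-expressing T. cruzi Tulahuen C4 | input = 5,000 NIH/3T3 host cells per well | buffer or medium = DMEM plus 2% FBS | timing = 3 h host attachment, then at least 90 h co-culture | measured by = GalScreen luminescence, 60 min | evaluation = luminescence reflecting intracellular parasite burden, expressed as percent inhibition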
Mdm2-MdmX conf – confirmation of human Mdm2/MdmX interaction inhibitors. inhibition, % at 8 µM. Mdm2-MdmX binding, luminescent assay. 10,000 tested, 55% active. shares compounds with Mdm2-MdmX inh; in the data active = inhibition above about 40%
Full FLuc ctr – full-length luciferase inhibition in Mdm2/MdmX counter-screen. shares compounds with Mdm2-MdmX inh. SaOS-2 full-length luciferase counterscreen, luminescence. inhibition, % at 8 µM. 6,200 tested, 77% active;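 active = mean inhibition at 8 µM reaching about 37%, which flags the compound as non-specific, limit read from the data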;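 also: p53-null SaOS-2 cells with luciferase driven by a doxycycline-inducible promoter; compound on cells about two nights before reading with doxycycline added after day one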
Each line names hits and unclear results; the compound was inactive in the other large screens (follow-up assays come after a bar, where shown).

CCNc1nc(NCC)nc(N/N=C/c2ccc([N+](=O)[O-])o2)n1	none
O=C(Nc1ccc(N2CCOCC2)cc1)c1nc2ccccc2s1	none (no result: CSC inhib)
CN1CCN(Cc2nc3ccccc3c(=O)n2Cc2nc(-c3ccc([N+](=O)[O-])cc3)cs2)CC1	Mdm2-MdmX inh 95 | Mdm2-MdmX conf inactive
COCCNC(=O)c1cccc(OC2CCN(Cc3ccc(C(=O)OC)cc3)CC2)c1	none (no result: Beta cell apopt)
CNC[C@H](Cc1ccccc1)NC[C@@H](Cc1cccc2ccccc12)NCCc1ccc(C)cc1	CSC inhib 108.1, Beta cell apopt 106.8, Mdm2-MdmX inh 100.3 | Mdm2-MdmX conf 86.0 | Full FLuc ctr 50.7
CC1(C)CC(=O)C=C(NCc2ccc(Cl)c(Cl)c2)C1	none
N#C/C(=C\c1ccc(N2CCOCC2)o1)c1ccccc1	none
Fc1ccc(-c2cn3cc(C(F)(F)F)cc(Cl)c3n2)cc1	none
Oc1ccc(Br)cc1-c1nc2cnccn2c1NC1CCCC1	Mdm2-MdmX inh 78.6 | Mdm2-MdmX conf 57.1 | Full FLuc ctr inactive
O/C(=C\c1nc2ccccc2[nH]1)c1cccs1	none (no result: CSC inhib)
Cc1ccc(-c2[nH]c3ccccc3c2C(C[N+](=O)[O-])c2ccco2)cc1 (stereo not drawn)	Mdm2-MdmX inh 63.3 (no result: CSC inhib) | Mdm2-MdmX conf inactive
CN(C)S(=O)(=O)c1ccc(N2CCCC2)c(C(=O)Nc2nc3ccc(F)cc3s2)c1	none
C/C(=N\NC(=O)c1nnn(-c2nonc2N)c1CSc1ccccc1)c1ccco1	none
Cc1ccc(S(=O)(=O)N2CCN(C(=O)c3ccnn3C)CC2)cc1C	none (no result: Beta cell apopt)
CC(c1ccccc1)N1C(=O)/C(=C/c2ccncc2)SC1=S (stereo not drawn)	CSC inhib 85, Mdm2-MdmX inh 67 (no result: Beta cell apopt) | Mdm2-MdmX conf inactive
CCOc1cc(/C=N/NC(N)=O)cc(Br)c1OCc1ccccc1	none
CCC(C(=O)N1CCN(S(=O)(=O)c2ccc(F)cc2)CC1)c1ccccc1 (stereo not drawn)	none (no result: T cruzi inh)
CSc1c(CC(=O)Nc2ccccc2C(F)(F)F)n(Cc2ccccc2)c2ccccc12	Mdm2-MdmX inh 74 | Mdm2-MdmX conf inactive | Full FLuc ctr 107
Cc1ccc(Nc2cc(C)nn2-c2nc(C)cc(=O)[nH]2)cc1	CSC inhib 93, CHOP UPR activ 190, Beta cell apopt 98, Mdm2-MdmX inh 98, T cruzi inh 56 | Mdm2-MdmX conf 100 | Full FLuc ctr inactive
COc1ccc2nc(N/C(N)=N/C(=S)Nc3ccc(C)c(C)c3)nc(C)c2c1	Mdm2-MdmX inh 55.9 | Mdm2-MdmX conf 53.0 | Full FLuc ctr 55.8
COc1ccc(-c2sc3ccccc3c2C#CCO)cc1	none
Cc1cccc(NCc2ccc(O)c3ncccc23)c1	Mdm2-MdmX inh 76.7 | Mdm2-MdmX conf 74.2 | Full FLuc ctr 43.0
CCOc1ccc(N(C)S(=O)(=O)c2ccc(-c3cc(C)no3)s2)cc1	Mdm2-MdmX inh 61 | Mdm2-MdmX conf 53 | Full FLuc ctr 84
N=c1c(C(=O)NCc2ccc(F)cc2)cc2c(=O)n3ccccc3nc2n1Cc1ccco1	Mdm2-MdmX inh 100 | Mdm2-MdmX conf 61 | Full FLuc ctr inactive
COc1ccccc1NC(=O)C(C)OC(=O)C(C)SCC(=O)Nc1ccc(C)cc1 (stereo not drawn)	none (no result: CSC inhib, Beta cell apopt, T cruzi inh)
COc1ccccc1C(=O)C1CCCN(C(=O)Nc2ccccc2F)C1 (stereo not drawn)	none
O=C(O)CN1C(=O)/C(=C\c2cn(-c3ccccc3)nc2-c2ccccc2)SC1=S	none
CN(C)C(=O)c1cccc(-c2csc(N3CCC(C(N)=O)CC3)n2)c1	none (no result: T cruzi inh)
CCCCCCSc1cccc(-c2nc3cc(C)ccn3c2NCc2ccccc2)c1	none
Cc1ccc2[nH]c(CN3CCC(CO)(CC4CCCCO4)CC3)c(C)c2c1 (stereo not drawn)	Mdm2-MdmX inh 53.0 | Mdm2-MdmX conf inactive
Cc1ccccc1CS(=O)(=O)c1nnc([C@H](CC(C)C)NC(=O)OC(C)(C)C)o1	Mdm2-MdmX inh 75 (no result: CSC inhib) | Mdm2-MdmX conf 79 | Full FLuc ctr inactive
COC(=O)[C@@]1(Cc2ccccc2)[C@H]2C(=O)N(Cc3ccccc3)C(=O)[C@H]2[C@H]2CN=C(SCc3ccccc3)N21	Mdm2-MdmX inh 88.8 (no result: CSC inhib, Beta cell apopt, T cruzi inh) | Mdm2-MdmX conf 85.5 | Full FLuc ctr inactive
CCCC(=O)NC(NC(=S)Nc1ccc(N=Nc2ccccc2)cc1)C(Cl)(Cl)Cl (stereo not drawn)	CSC inhib 119.1, Beta cell apopt 109.0, Mdm2-MdmX inh 86.2 | Mdm2-MdmX conf 89.1 | Full FLuc ctr inactive
Cc1ccc(N2CN=c3s/c(=C\c4cccnc4)c(=O)n3C2)cc1	Mdm2-MdmX inh 65.6 | Mdm2-MdmX conf inactive
CC(C)CN(C(=O)COC(=O)C12CC3CC(CC(C3)C1)C2)c1c(N)n(Cc2ccccc2)c(=O)[nH]c1=O	Beta cell apopt 98.7, Mdm2-MdmX inh 61.1 | Mdm2-MdmX conf 72.4 | Full FLuc ctr 47.0
Cc1cccc(NS(=O)(=O)c2ccc(OCC(=O)N3CCCC3)cc2)c1	none (no result: Beta cell apopt)
CCOc1ccc2nc(N(CCCN(C)C)C(=O)c3ccc(S(=O)(=O)N4CCc5ccccc5C4)cc3)sc2c1	none
CC1(C)CN(C(=S)Nc2ccc(F)cc2F)C1=O	none
CSc1c(CC(=O)Nc2ccccc2)n(Cc2ccccc2)c2ccccc12	Mdm2-MdmX inh 60 | Mdm2-MdmX conf inactive
COC(=O)C1=C(C)N(Cc2ccccc2)C(=NCc2cc(OC)c(OC)c(OC)c2)N[C@H]1c1ccc(Br)cc1	Mdm2-MdmX inh 69 (no result: T cruzi inh) | Mdm2-MdmX conf inactive
COc1ccc(/C=C2\SC(=S)N(CCC(=O)Nc3cccc(O)c3)C2=O)cc1OC	none
CCCCCc1cc(=O)oc2c(C(CCN3CCCCC3)c3ccc(OC)cc3)c(OC)cc(OC)c12 (stereo not drawn)	CSC inhib 97, Mdm2-MdmX inh 96 | Mdm2-MdmX conf inactive | Full FLuc ctr 44
O=C1C2Sc3[nH]c(=O)sc3C(c3cc([N+](=O)[O-])ccc3O)C2C(=O)N1c1ccccc1 (stereo not drawn)	none
O=C(COc1cc2oc(=O)c3c(c2cc1Cl)CCC3)Nc1ccc(CN2CCOCC2)cc1	Mdm2-MdmX inh 52 | Mdm2-MdmX conf inactive
COCCN1C(=S)N[C@@H](c2cccc(F)c2)C(C(=O)OC)=C1C	Mdm2-MdmX inh 59 | Mdm2-MdmX conf inactive
COc1ccc(CCNC(=O)CCn2c(=O)c3cccn3c3ccc(F)cc32)c(OC)c1OC	none
Brc1ccc2c(c1)OCCOCCOc1cc(Br)ccc1OCCOCCOCCO2	Mdm2-MdmX inh 74, T cruzi inh 65 | Mdm2-MdmX conf inactive | Full FLuc ctr 60
Cc1oc(-c2ccccc2Cl)nc1CSCC(=O)N1CCCC1	Mdm2-MdmX inh 78 | Mdm2-MdmX conf 84 | Full FLuc ctr inactive
CCN(CC)CCn1c2c(c(SCC(=O)Nc3cc(C)on3)nc1=O)CCCC2	none
O=C(N/N=C/c1ccc([N+](=O)[O-])o1)c1ccncc1	none
COc1ccc(OC)c(/C=N/NC(=O)c2cc3c(OC)c(OC)ccc3[nH]2)c1	none
Cc1ccccc1C(=O)Nc1nnc(S(=O)(=O)N2CCCCC2)s1	none
